Active and inactive are the calls of the source. No cut-off for these calls is given here.
Columns and labels:
[1] = biological target: Mitogen-activated protein kinase; ERK1/ERK2 (Homo sapiens) (UniProt P27361+P28482); experiment: Inhibition of ERK1/2 in human NCI-H1975 cells assessed as blocking of ERK1/2 pulldown at 1 uM in presence of TL13-68 incubated for 2 hrs by Western blot analysis; type: cell-based
How it was run: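 H1975 or HCC827 cells treated with 1 μM compound or DMSO for 2 h, rinsed twice in cold PBS, and lysed in M-PER with protease/phosphatase inhibitors. Lysate rocked overnight at 4 °C with 1 μM TL13-68, then streptavidin pulldown with five cold washes. Bound kinases detected by Western blot. Two independent experiments.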

[2] = system: Tyrosine-protein kinase ABL1 (Homo sapiens), P00519 [E255K]; experiment: Binding affinity to human phosphorylated ABL1 E255K mutant (S229 to K512 residues) expressed in mammalian expression system assessed as residual binding level at 1 uM by Kinomescan method relative to control
How it was run: (§1)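 KinomeScan active site-directed competition binding panel (468 kinases), compound tested at 1 μM. Result expressed as remaining kinase signal versus DMSO control (percent of control).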

[3] = system: Tyrosine-protein kinase ABL1 (Homo sapiens), P00519 [Y253F]; experiment: Binding affinity to human phosphorylated ABL1 Y253F mutant (S229 to K512 residues) expressed in mammalian expression system assessed as residual binding level at 1 uM by Kinomescan method relative to control
How it was run: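 Active-site-directed KinomeScan competition binding panel covering 468 kinases, compound tested at 1 μM. Each readout is the kinase signal remaining with compound, expressed as a percentage of the DMSO control. […]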

[4] = biological target: Bone morphogenetic protein receptor type-1B (Homo sapiens) (UniProt O00238); experiment: Binding affinity to wild-type human partial length BMPR1B (D178 to L502 residues) expressed in mammalian expression system assessed as residual binding level at 1 uM by Kinomescan method relative to control
[5] = biological target: Ephrin type-A receptor 6 (Homo sapiens) (UniProt Q9UF33); experiment: Binding affinity to wild-type human partial length EPHA6 (Y700 to E1046 residues) expressed in bacterial expression system assessed as residual binding level at 1 uM by Kinomescan method relative to control
Chain of Ephrin type-A receptor 6 (Homo sapiens) (Q9UF33 whole entry, the tested form may be a part): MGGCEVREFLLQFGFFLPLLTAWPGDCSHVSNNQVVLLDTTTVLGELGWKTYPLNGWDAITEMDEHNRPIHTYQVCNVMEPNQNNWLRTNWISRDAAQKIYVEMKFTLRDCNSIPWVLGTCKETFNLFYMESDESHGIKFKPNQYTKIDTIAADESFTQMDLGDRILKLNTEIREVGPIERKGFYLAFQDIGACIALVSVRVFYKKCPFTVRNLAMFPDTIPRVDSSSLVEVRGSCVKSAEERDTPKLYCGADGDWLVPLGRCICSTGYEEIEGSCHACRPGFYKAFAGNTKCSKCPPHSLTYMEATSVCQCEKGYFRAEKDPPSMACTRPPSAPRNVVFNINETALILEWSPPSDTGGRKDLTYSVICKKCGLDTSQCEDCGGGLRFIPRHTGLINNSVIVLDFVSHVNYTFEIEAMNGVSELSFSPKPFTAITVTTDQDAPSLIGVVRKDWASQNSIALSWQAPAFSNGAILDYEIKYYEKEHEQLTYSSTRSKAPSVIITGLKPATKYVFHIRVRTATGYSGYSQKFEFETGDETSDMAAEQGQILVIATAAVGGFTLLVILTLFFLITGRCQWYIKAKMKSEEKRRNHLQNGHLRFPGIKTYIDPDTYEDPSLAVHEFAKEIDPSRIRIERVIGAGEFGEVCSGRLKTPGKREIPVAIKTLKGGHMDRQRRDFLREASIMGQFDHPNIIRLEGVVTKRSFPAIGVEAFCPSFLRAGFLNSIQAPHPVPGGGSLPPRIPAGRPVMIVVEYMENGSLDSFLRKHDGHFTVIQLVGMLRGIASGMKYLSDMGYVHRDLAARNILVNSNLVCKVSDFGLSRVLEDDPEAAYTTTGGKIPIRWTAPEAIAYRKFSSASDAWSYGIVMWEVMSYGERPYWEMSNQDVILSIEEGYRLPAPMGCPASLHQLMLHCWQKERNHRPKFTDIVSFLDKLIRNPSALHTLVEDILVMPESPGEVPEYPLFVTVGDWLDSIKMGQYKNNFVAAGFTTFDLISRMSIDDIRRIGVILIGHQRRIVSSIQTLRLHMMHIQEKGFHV

[6] = biological target: Tyrosine-protein kinase Fer (Homo sapiens) (UniProt P16591); experiment: Binding affinity to wild-type human partial length FER (S542 to T822 residues) expressed in bacterial expression system assessed as residual binding level at 1 uM by Kinomescan method relative to control
Chain of Tyrosine-protein kinase Fer (Homo sapiens) (P16591 whole entry, looked up, the tested form may be a part): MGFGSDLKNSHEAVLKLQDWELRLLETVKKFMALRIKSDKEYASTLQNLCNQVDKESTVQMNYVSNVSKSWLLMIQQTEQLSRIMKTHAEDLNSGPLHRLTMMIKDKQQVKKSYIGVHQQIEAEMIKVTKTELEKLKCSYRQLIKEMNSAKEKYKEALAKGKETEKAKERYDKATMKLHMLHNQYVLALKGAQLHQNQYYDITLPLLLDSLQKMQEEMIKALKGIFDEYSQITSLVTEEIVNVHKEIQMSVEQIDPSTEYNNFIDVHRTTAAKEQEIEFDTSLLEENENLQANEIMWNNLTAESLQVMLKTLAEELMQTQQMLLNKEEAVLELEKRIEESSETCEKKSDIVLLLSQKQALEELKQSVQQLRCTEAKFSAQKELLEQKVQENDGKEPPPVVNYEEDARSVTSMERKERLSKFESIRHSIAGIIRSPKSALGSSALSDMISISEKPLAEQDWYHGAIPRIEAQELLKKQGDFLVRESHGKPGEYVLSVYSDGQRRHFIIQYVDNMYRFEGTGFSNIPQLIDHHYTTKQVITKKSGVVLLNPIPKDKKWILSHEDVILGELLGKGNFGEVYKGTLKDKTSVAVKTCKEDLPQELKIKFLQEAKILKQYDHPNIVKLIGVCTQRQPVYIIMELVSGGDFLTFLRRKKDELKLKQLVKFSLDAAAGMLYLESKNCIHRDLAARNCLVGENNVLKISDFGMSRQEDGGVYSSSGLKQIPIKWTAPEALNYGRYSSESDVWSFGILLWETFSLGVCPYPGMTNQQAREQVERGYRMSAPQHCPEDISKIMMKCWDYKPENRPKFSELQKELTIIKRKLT

[7] = system: Fibroblast growth factor receptor 3 (Homo sapiens), P22607 [G697C]; experiment: Binding affinity to human partial length FGFR3 G697C mutant (R442 to S771 residues) expressed in bacterial expression system assessed as residual binding level at 1 uM by Kinomescan method relative to control; how it was run: as §1
[8] = biological target: Mitogen-activated protein kinase 10 (Homo sapiens) (UniProt P53779); experiment: Binding affinity to wild-type human partial length JNK3 (V28 to Q422 residues) expressed in mammalian expression system assessed as residual binding level at 1 uM by Kinomescan method relative to control
Chain of Mitogen-activated protein kinase 10 (Homo sapiens) (P53779 whole entry, the tested form may be a part): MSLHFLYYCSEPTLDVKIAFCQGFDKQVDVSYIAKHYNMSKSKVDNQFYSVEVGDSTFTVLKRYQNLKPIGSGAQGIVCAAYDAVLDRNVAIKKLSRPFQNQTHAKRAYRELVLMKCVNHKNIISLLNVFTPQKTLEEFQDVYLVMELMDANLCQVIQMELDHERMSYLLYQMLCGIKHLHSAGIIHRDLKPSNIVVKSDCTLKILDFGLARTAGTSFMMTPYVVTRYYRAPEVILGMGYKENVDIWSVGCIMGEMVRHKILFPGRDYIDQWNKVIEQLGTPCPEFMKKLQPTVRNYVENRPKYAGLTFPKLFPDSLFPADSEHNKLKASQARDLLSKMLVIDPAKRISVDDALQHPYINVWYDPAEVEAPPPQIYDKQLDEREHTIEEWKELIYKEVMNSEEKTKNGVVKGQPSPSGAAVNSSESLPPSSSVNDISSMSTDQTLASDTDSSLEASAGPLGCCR

[9] = biological target: Dual specificity mitogen-activated protein kinase kinase 1 (Homo sapiens) (UniProt Q02750); experiment: Binding affinity to wild-type human full length MEK1 (M1 to V393 residues) expressed in mammalian expression system assessed as residual binding level at 1 uM by Kinomescan method relative to control
How it was run: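 KinomeScan, an active site-directed competition binding panel of 468 kinases. The test compound was at 1 μM. The readout is remaining kinase binding as a percentage of the DMSO control. Scores above 35% were treated as weak binding and not listed.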

[10] = biological target: Macrophage-stimulating protein receptor (Homo sapiens) (UniProt Q04912); experiment: Binding affinity to wild-type human partial length MST1R (I1057 to L1363 residues) expressed in bacterial expression system assessed as residual binding level at 1 uM by Kinomescan method relative to control
[11] = biological target: Serine/threonine-protein kinase Nek6 (Homo sapiens) (UniProt Q9HC98); experiment: Binding affinity to wild-type human full length NEK6 (M8 to T313 residues) expressed in bacterial expression system assessed as residual binding level at 1 uM by Kinomescan method relative to control
Chain of Serine/threonine-protein kinase Nek6 (Homo sapiens) (Q9HC98 whole entry, the tested form may be a part): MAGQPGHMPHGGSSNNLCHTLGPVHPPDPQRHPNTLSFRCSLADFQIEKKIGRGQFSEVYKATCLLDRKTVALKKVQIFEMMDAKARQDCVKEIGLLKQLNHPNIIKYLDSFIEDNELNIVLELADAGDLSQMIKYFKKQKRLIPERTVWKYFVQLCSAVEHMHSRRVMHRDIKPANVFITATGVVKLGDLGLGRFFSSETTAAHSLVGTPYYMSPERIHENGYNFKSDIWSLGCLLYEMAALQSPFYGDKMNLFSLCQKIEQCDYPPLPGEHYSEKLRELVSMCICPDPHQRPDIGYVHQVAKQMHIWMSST
How it was run: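 Active-site-directed competition binding panel (KinomeScan) covering 468 kinases. Test agent was screened at 1 μM. The read-out is the remaining kinase signal expressed relative to a DMSO control. Scores above 35%, taken as weak binding, were not reported.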

[12] = biological target: Phosphatidylinositol 4,5-bisphosphate 3-kinase catalytic subunit delta isoform (Homo sapiens) (UniProt O00329); experiment: Binding affinity to wild-type human partial length PIK3CD (R108 to Q1044 residues) expressed in mammalian expression system assessed as residual binding level at 1 uM by Kinomescan method relative to control
[13] = biological target: cAMP-dependent protein kinase catalytic subunit PRKX (Homo sapiens) (UniProt P51817); experiment: Binding affinity to wild-type human partial length PRKX (M1 to F358 residues) expressed in bacterial expression system assessed as residual binding level at 1 uM by Kinomescan method relative to control
[14] = biological target: Receptor-interacting serine/threonine-protein kinase 4 (Homo sapiens) (UniProt P57078); experiment: Binding affinity to wild-type human partial length RIPK4 (M1 to V303 residues) expressed in mammalian expression system assessed as residual binding level at 1 uM by Kinomescan method relative to control
Chain of Receptor-interacting serine/threonine-protein kinase 4 (Homo sapiens) (P57078 whole entry, the tested form may be a part): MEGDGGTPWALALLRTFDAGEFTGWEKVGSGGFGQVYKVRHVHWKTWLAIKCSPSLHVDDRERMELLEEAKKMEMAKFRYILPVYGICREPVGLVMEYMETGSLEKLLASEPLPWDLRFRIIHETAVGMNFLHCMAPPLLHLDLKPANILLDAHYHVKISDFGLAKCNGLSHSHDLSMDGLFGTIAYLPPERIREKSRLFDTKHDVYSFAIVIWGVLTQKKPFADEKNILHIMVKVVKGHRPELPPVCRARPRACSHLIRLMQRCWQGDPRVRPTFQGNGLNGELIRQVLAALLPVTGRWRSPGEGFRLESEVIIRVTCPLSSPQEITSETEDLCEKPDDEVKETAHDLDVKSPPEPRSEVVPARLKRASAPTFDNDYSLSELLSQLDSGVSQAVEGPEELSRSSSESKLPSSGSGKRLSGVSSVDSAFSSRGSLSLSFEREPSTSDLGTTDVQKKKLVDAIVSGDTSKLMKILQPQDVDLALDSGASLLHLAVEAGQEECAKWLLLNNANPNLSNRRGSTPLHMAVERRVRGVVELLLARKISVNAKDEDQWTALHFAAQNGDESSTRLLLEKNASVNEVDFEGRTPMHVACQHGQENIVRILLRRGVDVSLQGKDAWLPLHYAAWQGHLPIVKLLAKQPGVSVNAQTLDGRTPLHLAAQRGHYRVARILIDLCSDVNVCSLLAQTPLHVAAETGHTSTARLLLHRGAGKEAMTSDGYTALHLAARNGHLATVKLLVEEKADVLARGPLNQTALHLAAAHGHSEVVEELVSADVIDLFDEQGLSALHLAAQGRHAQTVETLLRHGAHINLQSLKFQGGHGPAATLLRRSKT

[15] = biological target: Ribosomal protein S6 kinase alpha-2 (Homo sapiens) (UniProt Q15349); experiment: Binding affinity to wild-type human partial length N- terminal RSK3 kinase domain 1 (M1 to Q385 residues) expressed in bacterial expression system assessed as residual binding level at 1 uM by Kinomescan method relative to control
Chain of Ribosomal protein S6 kinase alpha-2 (Homo sapiens) (Q15349 whole entry, the tested form may be a part): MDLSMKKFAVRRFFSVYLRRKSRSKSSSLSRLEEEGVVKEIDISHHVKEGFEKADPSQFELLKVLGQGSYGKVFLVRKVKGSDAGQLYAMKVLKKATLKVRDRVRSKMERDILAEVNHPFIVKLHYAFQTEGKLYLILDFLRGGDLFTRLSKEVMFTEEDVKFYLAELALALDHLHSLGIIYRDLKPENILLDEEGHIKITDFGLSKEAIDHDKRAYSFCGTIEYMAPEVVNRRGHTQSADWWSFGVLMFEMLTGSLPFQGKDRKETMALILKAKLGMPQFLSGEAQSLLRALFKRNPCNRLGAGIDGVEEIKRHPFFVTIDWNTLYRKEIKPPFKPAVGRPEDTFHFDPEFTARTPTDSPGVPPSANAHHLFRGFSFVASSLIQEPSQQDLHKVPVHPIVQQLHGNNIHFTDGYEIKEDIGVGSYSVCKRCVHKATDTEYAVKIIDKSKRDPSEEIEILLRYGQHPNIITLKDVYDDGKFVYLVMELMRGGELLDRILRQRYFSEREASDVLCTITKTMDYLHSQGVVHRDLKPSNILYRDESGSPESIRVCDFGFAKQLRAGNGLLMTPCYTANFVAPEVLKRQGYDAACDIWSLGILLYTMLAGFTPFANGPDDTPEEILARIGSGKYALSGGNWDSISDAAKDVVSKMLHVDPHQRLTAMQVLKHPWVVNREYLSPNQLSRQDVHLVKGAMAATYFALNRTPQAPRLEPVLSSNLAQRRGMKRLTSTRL

[16] = biological target: Tyrosine-protein kinase Srms (Homo sapiens) (UniProt Q9H3Y6); experiment: Binding affinity to wild-type human partial length SRMS (L208 to P488 residues) expressed in mammalian expression system assessed as residual binding level at 1 uM by Kinomescan method relative to control
[17] = biological target: Serine/threonine-protein kinase 16 (Homo sapiens) (UniProt O75716); experiment: Binding affinity to wild-type human partial length STK16 (G11 to I305 residues) expressed in bacterial expression system assessed as residual binding level at 1 uM by Kinomescan method relative to control
[18] = biological target: Tyrosine-protein kinase receptor TYRO3 (Homo sapiens) (UniProt Q06418); experiment: Binding affinity to wild-type human partial length TYRO3 (S497 to T814 residues) expressed in bacterial expression system assessed as residual binding level at 1 uM by Kinomescan method relative to control
[19] = biological target: Serine/threonine-protein kinase ULK2 (Homo sapiens) (UniProt Q8IYT8); experiment: Binding affinity to wild-type human partial length ULK2 (M1 to S301 residues) expressed in mammalian expression system assessed as residual binding level at 1 uM by Kinomescan method relative to control
[20] = biological target: Tyrosine-protein kinase ZAP-70 (Homo sapiens) (UniProt P43403); experiment: Binding affinity to wild-type human partial length ZAP70 (D20 to G299 residues) expressed in mammalian expression system assessed as residual binding level at 1 uM by Kinomescan method relative to control
Chain of Tyrosine-protein kinase ZAP-70 (Homo sapiens) (P43403 whole entry, the tested form may be a part): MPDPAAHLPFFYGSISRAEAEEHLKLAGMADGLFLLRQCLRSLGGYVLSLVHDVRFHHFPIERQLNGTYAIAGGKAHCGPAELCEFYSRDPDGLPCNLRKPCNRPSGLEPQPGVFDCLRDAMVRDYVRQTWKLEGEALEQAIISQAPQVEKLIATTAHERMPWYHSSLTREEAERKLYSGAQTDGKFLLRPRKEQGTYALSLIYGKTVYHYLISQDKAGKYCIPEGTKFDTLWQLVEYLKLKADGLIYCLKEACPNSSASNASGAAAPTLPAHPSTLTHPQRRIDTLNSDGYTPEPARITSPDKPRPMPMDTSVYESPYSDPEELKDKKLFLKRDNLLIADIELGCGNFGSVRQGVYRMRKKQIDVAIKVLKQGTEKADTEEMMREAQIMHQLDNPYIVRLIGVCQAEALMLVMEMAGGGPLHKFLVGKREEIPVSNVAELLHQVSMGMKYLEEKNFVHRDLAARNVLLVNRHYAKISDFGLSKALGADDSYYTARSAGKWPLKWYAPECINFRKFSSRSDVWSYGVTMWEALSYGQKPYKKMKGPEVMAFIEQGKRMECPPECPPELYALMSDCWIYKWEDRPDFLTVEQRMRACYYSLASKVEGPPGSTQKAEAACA

With `C=CC(=O)Nc1ccccc1Nc1nc(Nc2ccc(N3CCN(C)CC3)cc2)ncc1C(=O)Nc1c(C)cccc1Cl` as the molecule, how does the inhibition [1] read?
The inhibition was “inactive”.

And the Activity [2]?
The Activity was 0.15%.

What about the Activity [3] of the same molecule?
The Activity was 0.1%.

What about the Activity [4] of the same molecule?
The Activity was 100%.

What about the Activity [5] of the same molecule?
The Activity was 100%.

What about the Activity [6] of the same molecule?
Its Activity is 100%.

What about the Activity [7] of the same molecule?
Its Activity is 100%.

And the Activity [8]?
The Activity was 100%.

What about the Activity [9] of the same molecule?
Its Activity is 93%.

And the Activity [10]?
The Activity was 100%.

And the Activity [11]?
Its Activity is 100%.

What about the Activity [12] of the same molecule?
Its Activity is 100%.

And the Activity [13]?
Its Activity is 100%.

What about the Activity [14] of the same molecule?
Its Activity is 100%.

And the Activity [15]?
Its Activity is 100%.

And the Activity [16]?
Its Activity is 87%.

What about the Activity [17] of the same molecule?
The Activity was 100%.

What about the Activity [18] of the same molecule?
The Activity was 89%.

And the Activity [19]?
Its Activity is 100%.

What about the Activity [20] of the same molecule?
Its Activity is 100%.

From ChEMBL document CHEMBL4354843, “Structure-Based Design of a Potent and Selective Covalent Inhibitor for SRC Kinase That Targets a P-Loop Cysteine” (J Med Chem, 2020)
